Measured values collected from several papers.
MET Y1235D: Hepatocyte growth factor receptor (MET, Homo sapiens, UniProt P08581, Y1235D)
MET: Hepatocyte growth factor receptor (MET, Homo sapiens, UniProt P08581)
MET M1250T: Hepatocyte growth factor receptor (MET, Homo sapiens, UniProt P08581, M1250T)

| Compound | target | effect on | action | method | tested at | endpoint | value |
| --- | --- | --- | --- | --- | --- | --- | --- |
| Nc1ncnc2occ(-c3ccc(NC(=O)Nc4cc(C(F)(F)F)ccc4F)cc3)c12 | MET Y1235D | cell-free assay | – | – | 20 µM | remaining signal | 1.6% |
| CC(C)CC(=O)N1CCc2nc(-c3ccc(Br)cc3)nc(N(C)Cc3ccccc3)c2C1 | MET | cell-free assay | – | competition with immobilised ligand | 0.1 µM | remaining binding | 99% |
| Cc1sc(C(=O)NC2COC2)cc1-n1cc(NC(=O)Nc2c(F)cccc2Cl)cn1 | MET | enzyme activity | inhibitor | – | 10 µM | remaining activity | 77% |
| Cc1c[nH]c2nccc(Oc3c(F)cc(Nc4cc(Cl)nc(N)n4)cc3F)c12 | MET | cell-free assay | – | competition with immobilised ligand | 0.1 µM | remaining binding | 83% |
| COc1cc2ncnc(Nc3ccc(F)c(Cl)c3)c2cc1OCCCN1CCOCC1 | MET | cell-free assay | – | – | 0.5 µM | remaining signal | 92.4% |
| O=C(O)c1cc(-c2ccc(C3CCNCC3)cc2)c2ccc(-c3ccc(C(F)(F)F)cc3)cc2c1 | MET Y1235D | cell-free assay | – | competition with immobilised ligand | 1 µM | remaining binding | 100% |
| CC(C)(C)c1nc2c(s1)c1nc(N)ncc1c1ccc(NS(=O)(=O)c3c(F)cccc3F)c(F)c12 | MET | enzyme activity | inhibitor | radiometric | 1 µM | remaining activity | 90% |
| Cc1cnn2ncc(-c3ccnc(N(C)C)n3)c2c1 | MET Y1235D | binding | – | – | 1 µM | remaining binding | 87% |
| CC/C(=N\NC(=O)NCc1cccc(O)c1)c1ccc(O)c(C)c1O | Hepatocyte growth factor receptor (MET, Homo sapiens, UniProt P08581, D1228H) | enzyme activity | inhibitor | – | 0.1 µM | inhibition | -2.8% |
| CN(CCCC(F)(F)F)c1nccc(-c2cnn3ncccc23)n1 | MET M1250T | binding | – | – | 1 µM | remaining binding | 100% |
| Cc1cc(NC(=O)c2cccc3cc(-c4cccc5[nH]nc(N)c45)ccc23)ccc1F | Hepatocyte growth factor receptor (MET, Homo sapiens, UniProt P08581, Y1230H) | enzyme activity | inhibitor | – | 0.1 µM | activity vs control | 106% |
| CO[C@@H](C)c1c(Nc2ccc([C@H](N(C)C(=O)C3CCS(=O)(=O)CC3)C(F)(F)F)cc2)cnc2cc(Cl)nn12 | MET Y1235D | cell-free assay | – | competition with immobilised ligand | 1 µM | remaining binding | 100% |
| C[C@H]1CCN(c2nccc(-c3cnn4ncccc34)n2)C1 | MET | binding | – | – | 1 µM | remaining binding | 94% |
| CN(C)C1CCN(CC#Cc2nn(C3CCCC3)c3nc(NCc4ccccc4)ncc23)C1 (stereo not drawn) | MET | enzyme activity | inhibitor | FRET | 1 µM | inhibition | 28% |
| Cc1nccc(COC(=O)N2C[C@@H]3[C@@H](CNC(=O)c4ccc5[nH]nnc5c4)[C@@H]3C2)n1 | MET Y1235D | cell-free assay | – | competition with immobilised ligand | 1 µM | remaining binding | 92% |
| CN(C)c1ncc(F)c(-c2cnn3ncccc23)n1 | MET Y1235D | binding | – | – | 1 µM | remaining binding | 100% |
| CNC(=O)c1cc2c(Oc3ccc(NC(=O)C4(C(=O)Nc5ccc(F)cc5)CC4)cc3)ccnc2cc1OC | Hepatocyte growth factor receptor (MET, Homo sapiens, UniProt P08581, D1228N) | enzyme activity | inhibitor | radiometric | 1 µM | inhibition | 100% |
| Cc1c(NC(=O)c2cc(C(N)=O)nc3cc(F)ccc23)c(C(F)(F)F)nn1Cc1ccc(C(C)(C)C)cc1 | MET Y1235D | cell-free assay | – | competition with immobilised ligand | 1 µM | remaining binding | 84% |
| Cc1ccc(C(=O)Nc2ccc(CN3CCN(C)CC3)c(C(F)(F)F)c2)cc1C#Cc1cnc2cccnn12 | MET | cell-free assay | – | – | 23.5 nM | remaining signal | 92% |
| N#CCCc1ccc2c(c1)-c1[nH]c3ccc([N+](=O)[O-])cc3c1CC(=O)N2 | MET | cell-free assay | – | – | 0.5 µM | remaining signal | 119% |
| CN(c1nccc(-c2cnn3ncccc23)n1)C1CC1 | MET Y1235D | binding | – | – | 1 µM | remaining binding | 100% |
| Oc1ccc(-c2nc(-c3ccncc3)c(-c3ccc(F)cc3)[nH]2)cc1 | MET | cell-free assay | – | – | 0.5 µM | remaining signal | 94.4% |
| CC1=C(C#N)[C@@H](c2ccc3[nH]nc(C)c3c2)C(C#N)=C(c2ccc(Cl)cc2)N1 | MET Y1235D | cell-free assay | – | competition with immobilised ligand | 1 µM | remaining binding | 52.6% |
| CC1CCCN1c1nccc(-c2cnn3ncccc23)n1 (stereo not drawn) | MET M1250T | binding | – | – | 1 µM | remaining binding | 100% |
| Cc1ccc(NC(=O)c2ccc(C)c(C(F)(F)F)c2)cc1C#Cc1nn(C2CCC(O)CC2)c2ncnc(N)c12 (stereo not drawn) | Hepatocyte growth factor receptor (MET, Homo sapiens, UniProt P08581, Y1230C) | cell-free assay | – | – | 10 µM | remaining signal | 139% |
| O=C(Nc1cnn(-c2csc(C(=O)NC3COC3)c2)c1)Nc1c(F)cccc1Cl | MET | enzyme activity | inhibitor | – | 5 µM | remaining activity | 86.1% |
| CCCOc1ccc([C@@H]2[C@@H](C(=O)O)[C@H](c3ccc4c(c3)OCO4)CN2CC(=O)Nc2c(CC)cccc2CC)cc1 | MET M1250T | cell-free assay | – | competition with immobilised ligand | 1 µM | remaining binding | 81% |
| Cc1cnc(NC2CCOCC2)nc1-n1cnc(C(=O)NC(CN)c2cc(F)cc(Cl)c2)c1 (stereo not drawn) | MET | enzyme activity | inhibitor | radiometric | 1 µM | remaining activity | 101% |
| N[C@H]1CCN(c2nccc(-c3cnn4ncccc34)n2)C1 | MET Y1235D | binding | – | – | 1 µM | remaining binding | 100% |
| O=C1NC(=O)c2cc(Nc3ccc(F)cc3)c(Nc3ccc(F)cc3)cc21 | MET | cell-free assay | – | – | 0.5 µM | remaining signal | 96.7% |
